From ChEMBL document CHEMBL1139875, “Discovery of 4-aminobutyric acid derivatives possessing anticonvulsant and antinociceptive activities: a hybrid pharmacophore approach” (2007)
Active and inactive are the calls of the source. The calls are words filed in the database; no cut-off is given here.

Legend:
[1] = system: Mus musculus; assay: Anticonvulsant activity in Swiss Albino mouse at 300 mg/kg, ip after 0.5 hr by MES test; assay type: functional, organism-based; set-up: dose 300 mg/kg
Procedure, shortened: (§1)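 Mice (Swiss, 20-25 g) given i.p. doses of 30, 100 and 300 mg/kg under ADD program protocols, three per group, examined at 0.5 and 4 h in MES, scPTZ, scSTY or scPIC seizure tests. Value is the minimum dose protecting half or more of the mice.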

[2] = system: Mus musculus; assay: Anticonvulsant activity in Swiss Albino mouse at 300 mg/kg, ip after 4 hrs by MES test; assay type: functional, organism-based; set-up: dose 300 mg/kg; procedure, shortened: as §1
[3] = system: Mus musculus; assay: Anticonvulsant activity in Swiss Albino mouse at 300 mg/kg, ip after 0.5 hr by scPTZ test; assay type: functional, organism-based; set-up: dose 300 mg/kg; procedure, shortened: as §1
[4] = system: Mus musculus; assay: Anticonvulsant activity in Swiss Albino mouse at 300 mg/kg, ip after 0.5 hr by scSTY test; assay type: functional, organism-based; set-up: dose 300 mg/kg; procedure, shortened: as §1
[5] = system: Mus musculus; assay: Anticonvulsant activity in Swiss Albino mouse at 300 mg/kg, ip after 4 hrs by scSTY test; assay type: functional, organism-based; set-up: dose 300 mg/kg; procedure, shortened: as §1
[6] = system: Mus musculus; assay: Anticonvulsant activity in Swiss Albino mouse at 300 mg/kg, ip after 0.5 hr by scPIC test; assay type: functional, organism-based; set-up: dose 300 mg/kg; procedure, shortened: as §1
[7] = system: Mus musculus; assay: Anticonvulsant activity in Swiss Albino mouse at 300 mg/kg, ip after 4 hrs by scPIC test; assay type: functional, organism-based; set-up: dose 300 mg/kg; procedure, shortened: as §1
[8] = system: Mus musculus; assay: Neurotoxicity in Swiss Albino mouse at 300 mg/kg, ip after 0.5 hr by rotarod test; assay type: functional, organism-based; set-up: dose 300 mg/kg
Procedure, shortened: (§2)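 Swiss mice (20-25 g) are trained on an accelerating rotorod (10 rpm, 3.2 cm rod), then injected i.p. at 30, 100 or 300 mg/kg, with three per group. Neurotoxicity means failure to keep equilibrium for at least 1 min in each of three trials, checked at 0.5 and 4 h. The value reported is the minimum dose affecting half or more of the mice.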

[9] = system: Mus musculus; assay: Neurotoxicity in Swiss Albino mouse at 300 mg/kg, ip after 4 hrs by rotarod test; assay type: functional, organism-based; set-up: dose 300 mg/kg; procedure, shortened: as §2
[10] = system: Mus musculus; assay: Analgesic activity in Swiss Albino mouse assessed as number of acetic acid-induced writhing per 30 min after 100 mg/kg, ip; assay type: functional
Procedure, shortened: (§3)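 Mice in groups of six dosed i.p. at 100 mg/kg, controls receiving 30% v/v PEG 400 in water. Writhing induced by i.p. 0.1 mL of 3% v/v acetic acid 1 h after drug. Writhes (abdominal stretch with at least one hind limb extended) counted over 30 min; % inhibition calculated. Mean ± SEM, Student's t test.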

[11] = system: Mus musculus; assay: Analgesic activity in Swiss Albino mouse assessed as inhibition of acetic acid-induced writhing responses at 100 mg/kg, ip; assay type: functional; conditions: for inhibition in vivo at 100 mg/kg: route intraperitoneal; procedure, shortened: as §3
[12] = system: Rattus norvegicus; assay: Effect on spontaneous pain in Sprague-Dawley rat CCI model assessed as duration of paw withdrawal at 100 mg/kg, ip after 0.5 hr; assay type: functional; conditions: route intraperitoneal
Procedure, shortened: (§4)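 CCI rats (n = 4) dosed 100 mg/kg i.p. (vehicle 30% v/v PEG 400 in water). After 10 min acclimatization in a cage 5 cm above ground, cumulative time the ipsilateral paw was held off the floor over 5 min recorded, excluding locomotion lifts. Mean ± SEM; ANOVA/Bonferroni versus predrug.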

[13] = system: Rattus norvegicus; assay: Effect on spontaneous pain in Sprague-Dawley rat CCI model assessed as duration of paw withdrawal at 100 mg/kg, ip after 1 hr; assay type: functional; conditions: route intraperitoneal; procedure, shortened: as §4
[14] = system: Rattus norvegicus; assay: Effect on spontaneous pain in Sprague-Dawley rat CCI model assessed as duration of paw withdrawal at 100 mg/kg, ip after 1.5 hrs; assay type: functional; conditions: route intraperitoneal
Procedure, shortened: (§5)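 Unilateral CCI of sciatic nerve (Bennett and Xie) in Sprague-Dawley rats under i.p. pentobarbital sodium (65 mg/kg). Spontaneous pain is scored over 5 min after 10 min acclimatization, as cumulative time the ipsilateral paw is held off the floor. Paw lifts from locomotion or repositioning are excluded. Drug is given at 100 mg/kg i.p. with 30% v/v PEG 400 vehicle. Mean ± SEM, n = 4, compared with predrug by ANOVA/Bonferroni.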

[15] = system: Rattus norvegicus; assay: Effect on spontaneous pain in Sprague-Dawley rat CCI model assessed as duration of paw withdrawal at 100 mg/kg, ip after 2 hrs; assay type: functional; conditions: route intraperitoneal; procedure, shortened: as §5
[16] = system: Rattus norvegicus; assay: Anti-dynamic allodynia effect in Sprague-Dawley rat SNL model assessed as latency to paw withdrawal 100 mg/kg, ip after 0.5 hr; assay type: functional; conditions: route intraperitoneal
Procedure, shortened: (§6)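 Left L5 spinal nerve ligation rats, tested preoperatively and 9 days postoperatively, then given 100 mg/kg i.p. (vehicle 30% v/v PEG 400 in water). After 10 min acclimatization, plantar surface of affected paw stroked mildly with a cotton-bud; paw lift response recorded. n = 4; retested 0.5-2.5 h post-dose.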

[17] = system: Rattus norvegicus; assay: Anti-dynamic allodynia effect in Sprague-Dawley rat SNL model assessed as latency to paw withdrawal 100 mg/kg, ip after 1 hr; assay type: functional; conditions: route intraperitoneal; procedure, shortened: as §6
[18] = system: Rattus norvegicus; assay: Anti-dynamic allodynia effect in Sprague-Dawley rat SNL model assessed as latency to paw withdrawal 100 mg/kg, ip after 1.5 hrs; assay type: functional; conditions: route intraperitoneal; procedure, shortened: as §6
[19] = system: Rattus norvegicus; assay: Anti-dynamic allodynia effect in Sprague-Dawley rat SNL model assessed as latency to paw withdrawal 100 mg/kg, ip after 2 hrs; assay type: functional; conditions: route intraperitoneal; procedure, shortened: as §6
[20] = system: Rattus norvegicus; assay: Anti-dynamic allodynia effect in Sprague-Dawley rat SNL model assessed as latency to paw withdrawal 100 mg/kg, ip after 2.5 hrs; assay type: functional; conditions: route intraperitoneal; procedure, shortened: as §6
[21] = system: Rattus norvegicus; assay: Effect on spontaneous pain in Sprague-Dawley rat CCI model assessed as duration of paw withdrawal at 100 mg/kg, ip after 2.5 hrs; assay type: functional; conditions: route intraperitoneal; procedure, shortened: as §5
[22] = system: Rattus norvegicus; assay: Antihyperalgesic effects in Sprague-Dawley rat CCI model assessed as duration of paw withdrawal at 100 mg/kg, ip after 0.5 hr; assay type: functional; conditions: route intraperitoneal
[23] = system: Rattus norvegicus; assay: Antihyperalgesic effects in Sprague-Dawley rat CCI model assessed as duration of paw withdrawal at 100 mg/kg, ip after 1 hr; assay type: functional; conditions: route intraperitoneal
[24] = system: Rattus norvegicus; assay: Antihyperalgesic effects in Sprague-Dawley rat CCI model assessed as duration of paw withdrawal at 100 mg/kg, ip after 1.5 hrs; assay type: functional; conditions: route intraperitoneal
[25] = system: Rattus norvegicus; assay: Antihyperalgesic effects in Sprague-Dawley rat CCI model assessed as duration of paw withdrawal at 100 mg/kg, ip after 2 hrs; assay type: functional; conditions: route intraperitoneal
[26] = system: Rattus norvegicus; assay: Antihyperalgesic effects in Sprague-Dawley rat CCI model assessed as duration of paw withdrawal at 100 mg/kg, ip after 2.5 hrs; assay type: functional; conditions: route intraperitoneal
[27] = system: Rattus norvegicus; assay: Effect on spontaneous pain in Sprague-Dawley rat SNL model assessed as duration of paw withdrawal at 100 mg/kg, ip after 0.5 hr; assay type: functional; conditions: route intraperitoneal
Procedure, shortened: (§7)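 Rats underwent left L5 spinal nerve ligation (Kim and Chung) under i.p. pentobarbital (65 mg/kg). Spontaneous pain is recorded for 5 min after 10 min acclimatization, as cumulative duration the ipsilateral paw is lifted, excluding locomotor lifts. Dosing is 100 mg/kg i.p. in 30% v/v PEG 400/water, with testing at 0.5–2.5 h. Four rats, mean ± SEM versus predrug, one-way ANOVA with Bonferroni.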

[28] = system: Rattus norvegicus; assay: Effect on spontaneous pain in Sprague-Dawley rat SNL model assessed as duration of paw withdrawal at 100 mg/kg, ip after 1 hr; assay type: functional; conditions: route intraperitoneal; procedure, shortened: as §7
[29] = system: Rattus norvegicus; assay: Effect on spontaneous pain in Sprague-Dawley rat SNL model assessed as duration of paw withdrawal at 100 mg/kg, ip after 1.5 hrs; assay type: functional; conditions: route intraperitoneal; procedure, shortened: as §7
[30] = system: Rattus norvegicus; assay: Effect on spontaneous pain in Sprague-Dawley rat SNL model assessed as duration of paw withdrawal at 100 mg/kg, ip after 2 hrs; assay type: functional; conditions: route intraperitoneal; procedure, shortened: as §7
[31] = system: Rattus norvegicus; assay: Effect on spontaneous pain in Sprague-Dawley rat SNL model assessed as duration of paw withdrawal at 100 mg/kg, ip after 2.5 hrs; assay type: functional; conditions: route intraperitoneal; procedure, shortened: as §7
[32] = system: Rattus norvegicus; assay: Antihyperalgesic effects in Sprague-Dawley rat SNL model assessed as duration of paw withdrawal at 100 mg/kg, ip after 0.5 hr, ip; assay type: functional; conditions: route intraperitoneal
Procedure, shortened: (§8)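 L5 SNL rats (n = 4), dosed 100 mg/kg i.p. (vehicle 30% v/v PEG 400 in water). Pin-prick to midplantar ipsilateral left hindpaw; withdrawal duration, mean of three responses; ≥2 s defined abnormal. Mean ± SEM; one-way ANOVA with Bonferroni versus predrug.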

[33] = system: Rattus norvegicus; assay: Antihyperalgesic effects in Sprague-Dawley rat SNL model assessed as duration of paw withdrawal at 100 mg/kg, ip after 1 hr, ip; assay type: functional; conditions: route intraperitoneal; procedure, shortened: as §8
[34] = system: Rattus norvegicus; assay: Antihyperalgesic effects in Sprague-Dawley rat SNL model assessed as duration of paw withdrawal at 100 mg/kg, ip after 1.5 hrs, ip; assay type: functional; conditions: route intraperitoneal; procedure, shortened: as §8
[35] = system: Rattus norvegicus; assay: Antihyperalgesic effects in Sprague-Dawley rat SNL model assessed as duration of paw withdrawal at 100 mg/kg, ip after 2 hrs, ip; assay type: functional; conditions: route intraperitoneal; procedure, shortened: as §8
[36] = system: Rattus norvegicus; assay: Antihyperalgesic effects in Sprague-Dawley rat SNL model assessed as duration of paw withdrawal at 100 mg/kg, ip after 2.5 hrs, ip; assay type: functional; conditions: route intraperitoneal; procedure, shortened: as §8

Compound	Activity [1]	Activity [2]	Activity [3]	Activity [4]	Activity [5]	Activity [6]	Activity [7]	Activity [8]	Activity [9]	Activity ([10]; route intraperitoneal)	inhibition in vivo at 100 mg/kg [11] [%]	Activity [16] [s]	Activity [17] [s]	Activity [18] [s]	Activity [19] [s]	Activity [20] [s]	Activity [27] [s]	Activity [28] [s]	Activity [29] [s]	Activity [30] [s]	also measured
O=C(O)CCCNC(=O)N/N=C/c1ccc([N+](=O)[O-])cc1	inactive	inactive	inactive	inactive	inactive	inactive	inactive	Active	inactive	18.7	90	14.5	4.3	1.5	1.8	1.34	–	–	–	–	Activity [12]: 10.2 s; Activity [13]: 9.2 s; Activity [14]: 13.6 s; Activity [15]: 11.3 s; Activity [21]: 17.2 s
CC(=O)Oc1ccccc1C(=O)O [ASPIRIN]	inactive	inactive	inactive	inactive	inactive	inactive	inactive	inactive	inactive	5.7	97	–	–	–	–	–	–	–	–	–	–
O=C(O)CCCNC(=O)NN=C1CCCCC1	inactive	inactive	Active	inactive	inactive	Active	inactive	inactive	inactive	32	82	5.2	5.6	1.8	0.2	0.24	21.2	20.2	10.8	10.6	Activity [22]: 20.3 s; Activity [23]: 24.8 s; Activity [24]: 4.8 s; Activity [25]: 5.2 s; Activity [26]: 7 s; Activity [31]: 10.8 s; Activity [32]: 14.7 s; Activity [33]: 19.7 s; Activity [34]: 15.6 s; Activity [35]: 11.3 s; Activity [36]: 12.8 s
CCC1(C)CC(=O)NC1=O (stereo unspecified)	inactive	inactive	Active	inactive	inactive	inactive	inactive	inactive	inactive	–	–	–	–	–	–	–	–	–	–	–	Activity [10]: inactive; Activity [11]: inactive
O=C(O)CCCNC(=O)NN=C(c1ccccc1)c1ccccc1	Active	inactive	inactive	Active	Active	Active	Active	Active	inactive	13.3	93	–	–	–	–	–	15.1	18.5	13.4	10.9	Activity [31]: 8.8 s; Activity [32]: 18.4 s; Activity [33]: 19.9 s; Activity [34]: 18.5 s; Activity [35]: 13.7 s; Activity [36]: 15 s
C/C(=N\NC(=O)NCCCC(=O)O)c1ccc([N+](=O)[O-])cc1	inactive	inactive	inactive	inactive	inactive	inactive	inactive	inactive	inactive	61	67	–	–	–	–	–	–	–	–	–	–
